Measurements: PMC4428392 (Anti-Cancer Agents in Medicinal Chemistry, 2014)
Several values for one entry are separate records, joined by “and”; a condition that tells them apart may be missing. Identical values can stand only once. Like-named read-outs stand apart in the source and are kept apart here.

Legend:
Type in all cases: cell-based, Human
[1] = test system: HCT-116; assay: MTT cytotoxicity assay in normoxia and hypoxia, HCT-116; settings: for HCR = hypoxic cytotoxicity ratio IC50 (aerobic)/IC50 (hypoxic): HCT-116; for IC50: Homo sapiens
Method in brief: (§1)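 MCF-7 and HCT-116 were grown in DMEM; NCI-H460 in RPMI 1640 plus 10 mM HEPES; all media had 10% FBS, pyruvate and 1.5 g/L bicarbonate. Cells were seeded at 20000/well and grown 24 h at 20% O2, 5% CO2, 37 °C. Serial compound concentrations were then given for 24 h in normoxia, or for 6 h hypoxia (3% O2) followed by 18 h normoxia. MTT was read at 545 nm. IC50 came from linear regression of % inhibition versus log concentration, and HCR = IC50 normoxia/IC50 hypoxia.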

[2] = test system: NCI-H460; assay: MTT cytotoxicity assay in normoxia and hypoxia, NCI-H460; settings: for IC50: Homo sapiens; for HCR = IC50 (aerobic)/IC50 (hypoxia): NCI-H460
Method in brief: as §1

[3] = test system: co-cultured HUVECs and fibroblasts; assay: In vitro tube formation test; settings: 2 μM, 11 days
Method in brief: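 HUVECs were co-cultured with fibroblasts for 11 days in basal medium, solvent-control medium (0.2% DMSO), or solvent medium with test compound at 2 or 20 μM. Medium ± compound was renewed every 3 days, and suramin served as the kit positive control. HUVECs were stained with anti-CD31, and tube area, length, joints and paths were measured by image analyzer over 5 fields. Quadruplicate wells; mean ± SEM, n=4.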

[4] = test system: HCT-116 cells; assay: Cell cycle assay by flow cytometry; settings: 24 h
[5] = test system: caspase 3/7 in HCT-116 cells; assay: Caspase 3/7 activity; settings: 30 µM, 24 h; for level of active caspase 3/7: HCT-116, hypoxia, solvent control 7%; for effect on level of active caspase 3/7: HCT-116, normoxia
Method in brief: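 HCT-116 cells were exposed to test compound at 30 µM for 24 h in normoxia or hypoxia. Cells were harvested, washed in PBS, centrifuged (350 g, 5 min) and stained with a FAM-FLICA caspase-3/7 inhibitor kit. Active caspase 3/7 was measured by flow cytometry. Data are mean ± SEM, n=3, compared with solvent control by one-way ANOVA with Tukey post hoc test.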

[6] = test system: HCT-116 cells; assay: ROS analysis by flow cytometry
Method in brief: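 HCT-116 cells were treated with test compound at 15 or 30 µM in normoxia or hypoxia (24 h per methods; legend states 18 h). They were stained with CM-H2DCFDA for 45 min, collected, and analysed on a FACSCalibur flow cytometer. Fluorescence was normalised to solvent control; mean ± SEM, n=3.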

[7] = test system: MCF-7; assay: MTT cytotoxicity assay in normoxia and hypoxia, MCF-7
Method in brief: as §1

[8] = test system: γ-H2AX in HCT-116 cells; assay: Level of γ-H2AX by flow cytometry; settings: 30 µM, 24 h
[9] = test system: cleaved PARP in HCT-116 cells; assay: Level of cleaved PARP by flow cytometry; settings: HCT-116, hypoxia, 30 µM, 24 h
[10] = test system: γ-H2AX and cleaved PARP in HCT-116 cells; assay: Dual-parameter γ-H2AX and cleaved PARP flow cytometry; settings: 30 µM, 24 h
[11] = HCT-116, 24 h, read-out: Cytotoxicity (IC50) HCT-116 N
[12] = HCT-116, read-out: Cytotoxicity (IC50) HCT-116 H
[13] = HCT-116, read-out: Cytotoxicity (IC50), cell kill under hypoxia
[14] = NCI-H460, 24 h, read-out: Cytotoxicity (IC50) NCI-H460 N
[15] = NCI-H460, read-out: Cytotoxicity (IC50) NCI-H460 H

## NCCCCCCCNc1n[n+]([O-])c2ccccc2[n+]1[O-] [Compound 8f, N^1-(1,4-Dioxido-1,2,4-benzotriazine-3-yl)-1,7-heptanediamine]
[1]
  HCR = hypoxic cytotoxicity ratio IC50 (aerobic)/IC50 (hypoxic): 1.9
[1]; [11]
  IC50: 78.3 ± 4.9 µM
[1]; [12]
  IC50: 40.8 ± 4.3 µM
[1]; [13]
  IC50: 40.8 µM
[2]; [14]
  IC50: 79.4 ± 22.6 µM
[2]; [15]
  IC50: 42.8 ± 8.3 µM

## NCCCNc1n[n+]([O-])c2ccccc2[n+]1[O-] [Compound 8b, N^1-(1,4-Dioxido-1,2,4-benzotriazine-3-yl)-1,3-propanediamine]
[1]
  HCR = hypoxic cytotoxicity ratio IC50 (aerobic)/IC50 (hypoxic): 1.7
[1]; [11]
  IC50: 90.4 ± 3.5 µM
[1]; [12]
  IC50: 54.8 ± 8 µM
[1]; [13]
  IC50: 54.8 µM
[2]; [14]
  IC50: 95.6 ± 33.9 µM
[2]; [15]
  IC50: 79.5 ± 26.6 µM

## NCCNc1n[n+]([O-])c2ccccc2[n+]1[O-] [Compound 8a, N^1-(1,4-Dioxido-1,2,4-benzotriazine-3-yl)-1,2-ethanediamine]
[1]
  HCR = hypoxic cytotoxicity ratio IC50 (aerobic)/IC50 (hypoxic): 1.8
[1]; [11]
  IC50: 40.3 ± 14.6 µM
[1]; [12]
  IC50: 22.4 ± 9.7 µM
[1]; [13]
  IC50: 22.4 µM
[2]; [14]
  IC50: 18.7 ± 2.7 µM
[2]; [15]
  IC50: 10.1 ± 3.7 µM

## [O-][n+]1nc(NCCCNc2n[n+]([O-])c3ccccc3[n+]2[O-])nc2ccccc21 [Compound 9b, 3-(3-(1-Oxido-1,2,4-benzotriazin-3-yl)aminopropylamino)-1,2,4-benzotriazine-1,4-dioxide]
[3]
  reduction of areas, lengths, paths and joints of tube formation: 45-50%
[4]; HCT-116, hypoxia, 15 µM
  Sub-G1 (%): 4.3%
[4]; HCT-116, hypoxia, 30 µM
  G1 (%): 28.1±1.2%
  G2/M (%): 30.2±3.9%
  S (%): 29.3±4.7%
  Sub-G1 (%): 12.2% and 12.2±2.8%
[4]; HCT-116, normoxia, 15 µM
  Sub-G1 (%): ~2.8%
[4]; HCT-116, normoxia, 30 µM
  G1 (%): 35.0% and 35.0±5.1%
  G2/M (%): 48.0% and 48.0±1.9%
  S (%): 14.3±4.1%
  Sub-G1 (%): 2.1% and 2.1±0.1%
[1]; [11]
  IC50: 53.8 ± 4.7 µM
[1]; [12]
  IC50: 28.7 ± 6.7 µM
[2]; [14]
  IC50: 44.6 ± 4.3 µM
[2]; [15]
  IC50: 21.4 ± 4.8 µM
[2]
  HCR = IC50 (aerobic)/IC50 (hypoxia): 2.1
[5]
  level of active caspase 3/7: ~23%
  effect on level of active caspase 3/7: no apparent effect

## [O-][n+]1nc(NCCNc2n[n+]([O-])c3ccccc3[n+]2[O-])nc2ccccc21 [Compound 9a, 3-(2-(1-Oxido-1,2,4-benzotriazin-3-yl)aminoethylamino)-1,2,4-benzotriazine-1,4-dioxide]
[6]; HCT-116, hypoxia, 15 µM
  increase of ROS relative to control medium: 46 fold
[6]; HCT-116, hypoxia, 30 µM
  increase of ROS relative to control medium: 60 fold
[6]; HCT-116, normoxia, 15 µM
  increase of ROS relative to control medium: 3.4 fold
[6]; HCT-116, normoxia, 30 µM
  increase of ROS relative to control medium: 5.8 fold
[7]
  HCR = IC50 (aerobic)/IC50 (hypoxia): > 6.0
[3]
  reduction of areas, lengths, paths and joints of tube formation: 70-80%
[4]; HCT-116, hypoxia, 15 µM
  G1 (%): 26.2±3.7%
  G2/M (%): 31.4% and 31.4±3.2%
  S (%): 27.3±4.4%
  Sub-G1 (%): 13.1% and 13.1±1.7%
[4]; HCT-116, hypoxia, 30 µM
  G1 (%): 33.3±2.4%
  G2/M (%): 16.7% and 16.7±2.5%
  S (%): 25.8±3.8%
  Sub-G1 (%): 24.3% and 24.3±2.8%
[4]; HCT-116, normoxia, 15 µM
  G1 (%): 30.9±2.3%
  G2/M (%): 51.0% and 51.0±4.2%
  S (%): 15.0±5.5%
  Sub-G1 (%): 2.7±0.7%
[4]; HCT-116, normoxia, 30 µM
  G1 (%): 24.3±4.1%
  G2/M (%): 58.3% and 58.3±2.8%
  S (%): 12.9±5.2%
  Sub-G1 (%): 3.8% and 3.8±1.7%
[1]
  HCR = hypoxic cytotoxicity ratio IC50 (aerobic)/IC50 (hypoxic): 3.7
[1]; [11]
  IC50: 66.3 ± 16.5 µM
[1]; [12]
  IC50: 18.1 ± 2.6 µM
[8]; HCT-116, hypoxia, solvent control 4%
  expression of γ-H2AX: around 30%
[8]; HCT-116, normoxia
  effect on expression of γ-H2AX: no significant effect
[2]; [14]
  IC50: 43.7 ± 12.5 µM
[2]; [15]
  IC50: 17.5 ± 4.3 µM
[2]
  HCR = IC50 (aerobic)/IC50 (hypoxia): 2.5
[5]
  level of active caspase 3/7: ~55%
  effect on level of active caspase 3/7: no apparent effect
[9]
  cleaved PARP: ~45%
[10]; HCT-116, hypoxia
  cells expressing both γ-H2AX and cleaved PARP (upper right quadrant): approximately 11%
[10]; HCT-116, normoxia
  cells expressing both γ-H2AX and cleaved PARP (upper right quadrant): 0.1%

## [O-][n+]1nc(NCCCCCCCNc2n[n+]([O-])c3ccccc3[n+]2[O-])nc2ccccc21 [Compound 9f, 3-(7-(1-Oxido-1,2,4-benzotriazin-1-ium-3-yl)aminoheptylamino)-1,2,4-benzotriazine-1,4-dioxide]
[1]; [11]
  IC50: > 30 µM
[1]; [12]
  IC50: > 30 µM
[2]; [14]
  IC50: > 30 µM
[2]; [15]
  IC50: > 30 µM

## [O-][n+]1nc(NCCCCCNc2n[n+]([O-])c3ccccc3[n+]2[O-])nc2ccccc21 [Compound 9d, 3-(5-(1-Oxido-1,2,4-benzotriazin-1-ium-3-yl)aminopentylamino)-1,2,4-benzotriazine-1,4-dioxide]
[1]; [11]
  IC50: > 30 µM
[1]; [12]
  IC50: > 30 µM
[2]; [14]
  IC50: > 30 µM
[2]; [15]
  IC50: > 30 µM
